Reference: paper PMC7114883 (ACS Omega, 2020)
Converted amounts (≈) assume the structure as drawn. Like-named read-outs stand apart in the source and are kept apart here.

Assays:
P. falciparum NF54 [1] = details: read-out: IC50 PfNF54; reference drugs; ref Singh et al. 33; cited from earlier work
P. falciparum K1 [2] = details: read-out: IC50 PfK1; reference drugs; ref Singh et al. 33; cited from earlier work
hERG channel = hERG channel (Homo sapiens, UniProt Q12809); test: hERG channel inhibition; assay type: biochemical
Chain of hERG channel (Q12809 whole entry): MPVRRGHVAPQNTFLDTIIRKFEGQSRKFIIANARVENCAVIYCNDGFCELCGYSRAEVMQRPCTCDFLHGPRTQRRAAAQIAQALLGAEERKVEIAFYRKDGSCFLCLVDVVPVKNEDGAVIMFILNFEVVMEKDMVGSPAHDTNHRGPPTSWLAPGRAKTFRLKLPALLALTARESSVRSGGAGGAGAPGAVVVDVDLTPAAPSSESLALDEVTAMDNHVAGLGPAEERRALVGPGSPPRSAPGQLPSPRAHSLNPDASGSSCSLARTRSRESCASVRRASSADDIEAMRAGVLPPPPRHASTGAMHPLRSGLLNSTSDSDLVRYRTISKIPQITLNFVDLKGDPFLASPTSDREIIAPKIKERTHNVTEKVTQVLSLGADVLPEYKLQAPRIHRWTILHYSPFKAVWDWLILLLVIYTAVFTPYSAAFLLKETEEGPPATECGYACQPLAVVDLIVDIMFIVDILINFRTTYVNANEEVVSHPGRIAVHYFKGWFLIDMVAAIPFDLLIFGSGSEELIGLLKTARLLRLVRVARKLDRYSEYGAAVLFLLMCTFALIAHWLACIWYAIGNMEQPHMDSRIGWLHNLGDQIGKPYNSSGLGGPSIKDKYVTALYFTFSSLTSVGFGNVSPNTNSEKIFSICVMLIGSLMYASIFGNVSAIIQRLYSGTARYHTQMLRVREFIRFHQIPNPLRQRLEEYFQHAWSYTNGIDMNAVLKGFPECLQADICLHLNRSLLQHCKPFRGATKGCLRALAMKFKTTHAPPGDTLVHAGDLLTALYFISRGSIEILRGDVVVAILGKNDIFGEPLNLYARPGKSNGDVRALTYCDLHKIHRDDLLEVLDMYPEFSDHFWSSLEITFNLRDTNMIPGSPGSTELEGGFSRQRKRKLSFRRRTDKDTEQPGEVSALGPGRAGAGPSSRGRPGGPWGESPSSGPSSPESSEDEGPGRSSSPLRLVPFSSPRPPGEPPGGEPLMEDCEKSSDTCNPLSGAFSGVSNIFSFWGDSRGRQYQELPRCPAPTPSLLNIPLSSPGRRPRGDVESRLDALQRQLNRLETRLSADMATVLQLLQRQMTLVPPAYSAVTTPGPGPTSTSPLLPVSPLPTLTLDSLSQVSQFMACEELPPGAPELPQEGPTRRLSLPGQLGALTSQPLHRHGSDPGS

Solubility at pH 6.8 = assay type: physicochemical; details: pH 6.8, aqueous buffer
[3] = PAMPA parallel artificial membrane permeability assay; assay type: in vitro ADME; details: fraction absorbed
[4] = In vitro metabolic stability in mouse liver microsomes; assay type: in vitro ADME
[5] = In vitro metabolic stability in human liver microsomes; assay type: in vitro ADME
P. falciparum NF54 [6] = test: Pf NF54 activity determined at NITD; assay type: cell-based; details: Plasmodium falciparum, NF54, read-out: IC50 PfNF54
[7] = Aqueous solubility, miniaturized shake flask method; assay type: physicochemical; details: aqueous solution, 25 °C, thermodynamic from solid
[8] = Microsomal metabolic stability, human liver microsomes; assay type: in vitro ADME; details: pooled human liver microsomes, pH 7.4
Method in brief: (§1)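 Test compound at 0.1 μM incubated at 37 °C, in duplicate, with liver microsomes (mouse, rat or pooled human; final protein 0.4 mg/mL) in 0.1 M phosphate buffer pH 7.4, with and without 1 mM NADPH. Quenched with ice-cold acetonitrile containing internal standard, centrifuged, and supernatant analysed by LC–MS/MS. Parent remaining after 30 min expressed as percent.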

[9] = Microsomal metabolic stability, mouse liver microsomes; assay type: in vitro ADME; details: pH 7.4
Method in brief: as §1

[10] = Microsomal metabolic stability, rat liver microsomes; assay type: in vitro ADME; details: pH 7.4
Method in brief: as §1

[11] = Pharmacokinetic studies in rats; assay type: in vivo; details: rat, plasma, iv, 1 mg/kg
[12] = P. berghei mouse model efficacy; assay type: in vivo, Plasmodium berghei (NMRI mice); details: female, NMRI, plasma, po, 100 mg/kg
[13] = P. falciparum SCID mouse model efficacy; assay type: in vivo, Plasmodium falciparum (NOD-scid IL-2Rγnull mice); details: female, NOD-scid IL-2Rγnull, plasma, po, 25 mg/kg
P. falciparum NF54 [14] = test: In vitro antiplasmodium assay; assay type: cell-based, Plasmodium falciparum; details: for in vitro antiplasmodium activity (in words): authors' Pf assays
P. falciparum K1 [15] = test: In vitro antiplasmodium assay; assay type: cell-based; details: Plasmodium falciparum, K1, read-out: IC50 PfK1
[16] = test system: Chinese hamster ovarian (CHO) cell line; test: Cytotoxicity MTT assay; assay type: cell-based; details: CHO cells, relative to 4-unsubstituted compound 3
[17] = test system: Chinese hamster ovarian (CHO) cell line; details: read-out: IC50 (CHO); reference drug; ref Singh et al. 33; cited from earlier work
[18] = Plasmodium falciparum, NF54, read-out: IC50 PfNF54, drug-sensitive NF54 strain, mean of ≥2 independent experiments
[19] = read-out: IC50 PfNF54, drug-sensitive NF54 strain, mean of ≥2 independent experiments

| SMILES | IC50 (hERG channel) | remaining at 0.5 h, 0.1 μM [8] | remaining at 0.5 h, 0.1 μM [9] | remaining at 0.5 h, 0.1 μM [10] | IC50 (P. falciparum NF54 [14]; [18]) | in vitro antiplasmodium activity (in words) (P. falciparum NF54 [14]) | further results |
| --- | --- | --- | --- | --- | --- | --- | --- |
| C[C@H]1[C@H](OC(=O)CCC(=O)O)O[C@@H]2O[C@@]3(C)CC[C@H]4[C@H](C)CC[C@@H]1[C@@]24OO3 [Artesunate] | – | – | – | – | – | – | IC50 (P. falciparum NF54 [1]): 4 nM; IC50 (P. falciparum K1 [2]): 3 nM |
| CCN(CC)CCCC(C)Nc1ccnc2cc(Cl)ccc12 (stereo not shown) [Chloroquine] | – | – | – | – | – | – | IC50 (P. falciparum NF54 [1]): 16 nM; IC50 (P. falciparum K1 [2]): 194 nM |
| c1ccc(Cn2c(N3CCNCC3)nc3ccccc32)cc1 [Compound 1, Lerisetron, reference compound] | 320 nM | – | – | – | – | – | solubility (Solubility at pH 6.8): > 1000 µM; PAMPA (%FA) [3]: 99 %FA; In vitro metabolic stability in liver microsomes, mouse [4]: 29 µL/min/mg; In vitro metabolic stability in liver microsomes, human [5]: 26.6 µL/min/mg; IC50 (P. falciparum NF54 [6]): 810 nM |
| Cl.Clc1ccc2c(c1)nc(N1CCNCC1)n2Cc1ccccc1 [Compound 3] | 9 nM | 74.4% | 63% | 42.1% | – | – | solubility at 20 h ([7]; pH 2, simulated gastric fluid): 150 µM; solubility at 20 h ([7]; pH 6.5, aqueous buffer): 140 µM; half-life [11]: 1.98 h; AUC [12]: 377 µM·h; Cmax [12]: 20.6 µM; AUC [13]: 86 µM·h; Cmax [13]: 5.2 µM; solubility (Solubility at pH 6.8): 770 µM; PAMPA (%FA) [3]: 99 %FA |
| FC(F)(F)c1ccc2c(c1)nc(N1CCNCC1)n2Cc1ccccc1 [Compound 14c] | 150 nM | 92.2% | 82% | 95.6% | – | – | – |
| c1ccc2c(c1)nc(N1CCNCC1)n2Cc1ccncc1 [Compound 14i] | – | – | – | – | > 10000 nM | inactive | – |
| Clc1ccc2c(c1)nc(N1CCOCC1)n2Cc1ccccc1 [Compound 16a, 4-(1-Benzyl-5-chloro-1H benzo[d]imidazol-2-yl)morpholine] | – | – | – | – | > 1000 nM | – | – |
| Brc1ccc2c(c1)nc(N1CCNCC1)n2Cc1ccccc1 [Compound 16b, 1-Benzyl-5-bromo-2-(piperazin-1-yl)-1H-benzo[d]imidazole] | 30 nM | 88.2% | 94% | 89.8% | – | – | IC50 (P. falciparum NF54 [14]; [19]): 42.4 nM |
| Cl.Clc1ccc2c(c1)nc(N1CCNCC1)n2CCc1ccccc1 [Compound 16g, 5-Chloro-1-phenethyl-2-(piperazin-1-yl)-1H-benzo[d]imidazole Hydrochloride] | – | – | – | – | > 1000 nM | inactive | – |
| O=C1CN(c2nc3cc(Cl)ccc3n2Cc2ccccc2)CCN1 [Compound 17] | 2300 nM | – | – | – | > 1000 nM | – | – |
| CC(=O)N1CCN(c2nc3cc(Cl)ccc3n2Cc2ccccc2)CC1 [Compound 18] | 390 nM | – | – | – | > 1000 nM | – | – |
| N#CCN1CCN(c2nc3cc(Cl)ccc3n2Cc2ccccc2)CC1 [Compound 19] | 180 nM | 8.6% | 2% | 1.2% | 306 nM | – | IC50 (P. falciparum K1 [15]): 454 nM; solubility at 20 h ([7]; pH 2, simulated gastric fluid): > 150 µM; solubility at 20 h ([7]; pH 6.5, aqueous buffer): < 5 µM |
| O=C(O)CN1CCN(c2nc3cc(Cl)ccc3n2Cc2ccccc2)CC1 [Compound 20] | – | – | – | – | > 10000 nM | inactive | solubility at 20 h ([7]; pH 6.5, aqueous buffer): 200 µM (≈ 77 µg/mL) |
| O=C(NCCCNc1nc2ccccc2n1Cc1ccccc1)c1cc(Cl)cc(Cl)c1 [Compound 21] | – | – | – | – | 9510 nM | completely inactive | solubility at 20 h ([7]; pH 2, simulated gastric fluid): 10 µM (≈ 4.53 µg/mL) |
| Cc1ccc(C(=O)N2CCN(c3nc4ccccc4n3C)CC2)cc1.Cl [Compound 22] | – | – | – | – | > 10000 nM | completely inactive | – |
| Cc1ccc(C(=O)N2CCN(c3nc4cc(Cl)ccc4n3Cc3ccccc3)CC2)cc1 [Compound 23] | – | – | – | – | > 10000 nM | completely inactive | – |

| SMILES | IC50 (hERG channel) | remaining at 0.5 h, 0.1 μM [8] | remaining at 0.5 h, 0.1 μM [9] | remaining at 0.5 h, 0.1 μM [10] | IC50 (P. falciparum NF54 [14]; [18]) | in vitro antiplasmodium activity (in words) (P. falciparum NF54 [14]) | further results |
| --- | --- | --- | --- | --- | --- | --- | --- |
| O=S(=O)(c1ccc(Cl)cc1)N1CCN(c2nc3cc(Cl)ccc3n2Cc2ccccc2)CC1 [Compound 25] | – | – | – | – | 5260 nM | completely inactive | – |
| Cc1ccc(Cn2c(N3CCC(C(=O)NCc4cccs4)CC3)nc3ccccc32)cc1 [Compound 26, 1-(1-(4-methylbenzyl)-1H-benzo[d]imidazol-2-yl)-N-(thiophen-2-ylmethyl)piperidine-4-carboxamide] | – | – | – | – | 600 nM | weakly active | solubility at 20 h ([7]; pH 6.5, aqueous buffer): < 5 µM |
| C[C@@H]1CN(c2nc3cc(Cl)ccc3n2Cc2ccccc2)C[C@H](C)N1 [Compound 27] | 17 nM | 23.2% | 31.3% | 36.5% | – | – | – |
| NC1CCN(c2nc3cc(Cl)ccc3n2Cc2ccccc2)CC1 [Compound 28] | 70 nM | 80.9% | 76% | 39.9% | – | – | – |
| NCCNc1nc2cc(Cl)ccc2n1Cc1ccccc1 [Compound 33, N^1-(1-benzyl-5-chloro-1H-benzo[d]imidazol-2-yl)ethane-1,2-diamine] | 2200 nM | 98.9% | 71.2% | 88% | – | – | hERG safety window (hERG channel; hERG versus antiplasmodium activity): 10 fold |
| NCCCNc1nc2cc(Br)ccc2n1Cc1ccccc1 [Compound 41, N^1-(1-Benzyl-5-bromo-1H-benzo[d]imidazol-2-yl)propane-1,3-diamine] | – | 99.4% | 98.6% | 97% | – | – | – |
| Cl.Clc1ccc2c(nc(N3CCNCC3)n2Cc2ccccc2)c1Cl [Compound 42a] | 590 nM | 76.3% | 72.5% | 66.1% | – | – | fold more cytotoxic than 3 [16]: ~4 fold |
| Clc1ccc2c(nc(N3CCNCC3)n2Cc2ccccc2)c1Br [Compound 42k] | – | 97.4% | 91.6% | 93.8% | – | – | fold more cytotoxic than 3 [16]: ~4 fold |
| Clc1ccc2c(c1)nc(C1CCNCC1)n2Cc1ccccc1 [Compound 46a, 1-Benzyl-5-chloro-2-(piperidin-4-yl)-1H-benzo[d]imidazole] | 460 nM | 91.8% | 97.6% | 92.9% | – | – | IC50 (P. falciparum NF54 [14]; [19]): 37.9 nM |
| Brc1ccc2c(c1)nc(C1CCNCC1)n2Cc1ccccc1 [Compound 46b] | – | 99.3% | 97.4% | 97.7% | – | – | – |
| COC(=O)c1ccc2c(c1)nc(C1CCNCC1)n2Cc1ccccc1 [Compound 46d] | – | – | – | – | – | inactive | – |
| CS(=O)(=O)c1ccc2c(c1)nc(C1CCNCC1)n2Cc1ccccc1.Cl [Compound 46e] | – | – | – | – | – | inactive | – |
| c1ccc(Cn2c(N3CCNCC3)nc3cnccc32)cc1 [Compound 57b] | – | – | – | – | > 1000 nM | inactive | – |
| Cl.c1ccc(Cn2c(N3CCNCC3)nc3ccccc32)nc1 [Compound 59] | – | – | – | – | 9770 nM | inactive | – |
| Cl.Cn1c(N2CCNCC2)nc2ccccc21 [Compound 60, 1-methyl-2-(piperazin-1-yl)-1H-benzo[d]imidazole hydrochloride] | – | – | – | – | – | inactive | IC50 (P. falciparum NF54 [14]; Plasmodium falciparum, NF54, read-out: IC50 PfNF54): > 10000 nM |
| CC[C@H]1CN2CCc3cc(OC)c(OC)cc3[C@@H]2C[C@@H]1C[C@H]1NCCc2cc(OC)c(OC)cc21 [Emetine] | – | – | – | – | – | – | IC50 [17]: 95 nM |
